Experimental data pooled from the literature.
Each line is one published result; the experiments were not run side by side.
Target: Phosphatidylinositol 4,5-bisphosphate 3-kinase catalytic subunit delta isoform (PIK3CD, Homo sapiens, UniProt O00329)
Sequence (O00329 1-1044, as in one of the studies): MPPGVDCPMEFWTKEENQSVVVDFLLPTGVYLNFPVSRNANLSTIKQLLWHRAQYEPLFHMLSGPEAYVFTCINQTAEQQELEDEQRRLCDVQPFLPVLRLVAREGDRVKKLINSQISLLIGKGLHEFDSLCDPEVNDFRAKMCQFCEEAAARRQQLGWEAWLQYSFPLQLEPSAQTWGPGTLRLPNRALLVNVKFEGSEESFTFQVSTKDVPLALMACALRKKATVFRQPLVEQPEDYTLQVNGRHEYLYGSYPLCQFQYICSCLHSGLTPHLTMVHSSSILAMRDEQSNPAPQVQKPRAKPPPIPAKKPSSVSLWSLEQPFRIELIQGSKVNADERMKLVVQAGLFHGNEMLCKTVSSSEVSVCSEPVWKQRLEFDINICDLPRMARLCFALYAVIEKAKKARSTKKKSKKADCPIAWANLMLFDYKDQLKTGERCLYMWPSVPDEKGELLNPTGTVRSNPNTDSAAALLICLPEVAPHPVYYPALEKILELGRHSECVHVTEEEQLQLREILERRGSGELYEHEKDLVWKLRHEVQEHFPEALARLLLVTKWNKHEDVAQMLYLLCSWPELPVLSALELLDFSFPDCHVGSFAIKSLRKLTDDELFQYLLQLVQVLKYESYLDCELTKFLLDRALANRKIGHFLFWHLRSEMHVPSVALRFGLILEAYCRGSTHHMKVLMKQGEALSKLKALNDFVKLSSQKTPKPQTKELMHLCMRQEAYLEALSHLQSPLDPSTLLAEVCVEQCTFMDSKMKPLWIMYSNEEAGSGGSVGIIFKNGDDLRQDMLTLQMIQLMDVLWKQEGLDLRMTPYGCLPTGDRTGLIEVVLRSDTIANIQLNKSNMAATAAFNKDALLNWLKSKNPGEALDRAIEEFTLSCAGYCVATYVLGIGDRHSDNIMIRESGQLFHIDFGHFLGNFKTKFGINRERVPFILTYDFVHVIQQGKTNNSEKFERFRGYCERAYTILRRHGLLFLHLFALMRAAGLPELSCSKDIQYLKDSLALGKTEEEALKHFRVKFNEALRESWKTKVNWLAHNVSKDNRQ

| SMILES | read-out | method | tested at | remaining binding |
| --- | --- | --- | --- | --- |
| COc1cnc(Nc2cccc(S(N)(=O)=O)c2)nc1N1CCN(c2ccccc2)CC1 | binding | competition with immobilised ligand | 1 µM | 81% |
| Nc1ncc2c(n1)-c1c([nH]c3ccc(C#CC4CC4)cc13)CCCC2 | binding | competition with immobilised ligand | 1 µM | 70% |
| c1cnn2ncc(-c3ccnc(N4CCC45COC5)n3)c2c1 | binding |  | 1 µM | 69% |
| Cc1cc(-n2nc(Cc3cc(F)cc(C(F)(F)F)c3)nc2C)ccc1C(N)=O | cell-free assay | competition with immobilised ligand | 1 µM | 52% |
| O=C(c1ccc(Nc2nccc(-c3cc4ccccc4s3)n2)cc1)N1CCC(N2CCCC2)CC1 | binding | competition with immobilised ligand | 1 µM | 41% |
| COc1ccnn2ncc(-c3ccnc(N(C)C)n3)c12 | binding |  | 1 µM | 68% |
| COc1ccc2c(c1)O[C@@H](c1ccc(OC)c(OC)c1)C[C@H]2NC(=O)C1(c2ccc3c(c2)OC(F)(F)O3)CC1 | cell-free assay | competition with immobilised ligand | 1 µM | 97% |
| C[C@H]1CCN(c2nccc(-c3cnn4ncccc34)n2)C1 | binding |  | 1 µM | 100% |
| COc1ncc2cc3ccccc3nc2c1C#N | cell-free assay | competition with immobilised ligand | 5 µM | 98% |
| O=C1NC(c2ccccn2)Sc2ccccc21 (stereo not drawn) | cell-free assay | competition with immobilised ligand | 1 µM | 51% |
| N[C@@H]1CCN(c2nccc(-c3cnn4ncccc34)n2)C1 | binding |  | 1 µM | 100% |
| C[C@H](NC(=O)c1cnc2n1[C@](C)(Cc1ccc(C#N)cc1)C(=O)N2c1cc(Cl)c(F)c(Cl)c1)C(=O)NC1(c2ccccn2)CC1 | cell-free assay | competition with immobilised ligand | 1 µM | 95% |
| O=C(c1ccc(Nc2ncc(Cl)c(-c3cc4ccccc4s3)n2)cc1)N1CCC(N2CCCC2)CC1 | binding | competition with immobilised ligand | 1 µM | 71% |
| C[C@@H](c1ccc(-n2cnc3c(N)ncnc32)cc1)N1CCc2nn(C)c(Cc3ccccc3)c2C1=O | binding | competition with immobilised ligand | 0.1 µM | 61% |
| CN(C)c1nccc(-c2cnc3ncccn23)n1 | binding |  | 1 µM | 50% |
| C=CC(=O)N1CCC(C(=O)NCC(=O)N2CCN(c3nc(-c4cnc(N)nc4C(F)F)nc(N4CCOCC4)n3)CC2)CC1 | binding | competition with immobilised ligand | 1 µM | 19% |
| CC1=C(C#N)[C@@H](c2ccc3[nH]nc(C)c3c2)C(C#N)=C(c2ccc(Cl)cc2)N1 | cell-free assay | competition with immobilised ligand | 1 µM | 100% |
| O=C(NCCCN1CCOCC1)c1ccc(Nc2nccc(-c3cc4ccccc4s3)n2)cc1 | binding | competition with immobilised ligand | 1 µM | 56% |
| Cc1cnn2ncc(-c3ccnc(N(C)C)n3)c2c1 | binding |  | 1 µM | 100% |
| CN(c1ccnc(CNc2nc(Nc3ccc4c(c3)CC(=O)N4)ncc2C(F)(F)F)n1)S(C)(=O)=O | cell-free assay | competition with immobilised ligand | 1 µM | 77% |
| O=C(Nc1c[nH]nc1C(=O)NC1CCNCC1)c1cc(F)cc(F)c1 | binding | competition with immobilised ligand | 1 µM | 100% |
